Results from ChEMBL document CHEMBL3580610, “Design, Synthesis, and Evaluation of Thyronamine Analogues as Novel Potent Mouse Trace Amine Associated Receptor 1 (mTAAR1) Agonists” (J Med Chem, 2015).
Active and inactive are the calls of the source. The rule behind the calls is not given here.

How the values were obtained:
[1] = molecular target: Trace amine-associated receptor 1 (Mus musculus) (UniProt Q923Y8); test: Agonist activity at mouse TAAR1 expressed in HEK293 cells coexpressing cAMP BRET biosensor assessed as induction of CAMP production after 20 mins by bioluminescence resonance energy transfer assay relative to control; format: functional, cell-based
Chain of Trace amine-associated receptor 1 (Mus musculus) (Q923Y8 whole entry): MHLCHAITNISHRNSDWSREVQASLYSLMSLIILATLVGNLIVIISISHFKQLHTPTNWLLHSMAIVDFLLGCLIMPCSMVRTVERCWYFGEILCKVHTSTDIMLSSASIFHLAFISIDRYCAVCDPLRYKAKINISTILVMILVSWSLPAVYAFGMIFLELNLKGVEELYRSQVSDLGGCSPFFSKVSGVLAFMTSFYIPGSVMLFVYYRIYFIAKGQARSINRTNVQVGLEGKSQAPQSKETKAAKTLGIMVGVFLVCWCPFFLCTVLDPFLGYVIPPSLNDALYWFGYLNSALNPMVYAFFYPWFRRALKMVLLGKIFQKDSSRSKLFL
Summary of the method: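 Transient co-transfection of HEK-293 cells with mTAAR1 and the EPAC cAMP BRET biosensor; empty vector as control. Assayed with IBMX at 200 μM final. Screened at 10 μM, then dose-response on actives. Read-out is the acceptor/donor ratio from the 465−505 and 515−555 nm windows; time courses read for about 20 min after agonist addition. EC50 from nonlinear regression (one site specific binding); 4−6 independent experiments, mean ± SEM.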

Heart [2] = test: Reduction in cardiac out put in male Wistar rat heart assessed as aortic and coronary flow at 40 uM within 10 mins by Cardiac perfusion technique relative to control; format: functional
Heart [3] = test: Reduction in cardiac out put in male Wistar rat heart assessed as aortic and coronary flow after 30 mins by Cardiac perfusion technique; format: functional, tissue-based; details: 0.5 h
Summary of the method: (§1)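 Male Wistar rats (275−300 g) were anesthetized with ether/air and given 1000 U heparin iv (femoral vein). The heart was excised and perfused as a working heart (atrial 20 cm, aortic 100 cm cannulae). After 5 min equilibration, it was perfused 60 min with buffer containing DMSO vehicle or escalating doses in DMSO. Cardiac output = aortic + coronary flow. 30-min values are expressed as % of baseline. IC50 from sigmoidal nonlinear regression; 3−7 hearts per group, mean ± SE.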

Heart [4] = test: Reduction in cardiac out put in male Wistar rat heart assessed as aortic and coronary flow measured as rate of duration of experiment at 40 uM by Cardiac perfusion technique; format: functional
Mus musculus [5] = test: Induction of plasma glucose level in fasted CD1 mouse at 4 ug/kg, ip after 15 mins glucorefractometry relative to T1AM; format: functional, organism-based
Summary of the method: (§2)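 Male CD-1 mice were fasted 4 h (8 to 12 h) and given a single ip dose (1.32, 4 or 11 μg·kg−1) or saline; n = 10 per group. Tail-vein blood glucose was read by glucorefractometer 15 min after injection. One-way ANOVA with Student−Newman−Keuls post hoc test, P < 0.05; mean ± SEM.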

Heart [6] = test: Reduction in cardiac out put in male Wistar rat heart assessed as aortic and coronary flow at 20 to 40 uM after 30 mins by Cardiac perfusion technique; format: functional, tissue-based; summary of the method: as §1
[7] = molecular target: Trace amine-associated receptor 1 (Mus musculus, UniProt Q923Y8); test: Agonist activity at mouse TAAR1 expressed in HEK293 cells coexpressing cAMP BRET biosensor assessed as induction of CAMP production after 20 mins by bioluminescence resonance energy transfer assay; format: functional, cell-based
Chain of Trace amine-associated receptor 1 (Q923Y8 whole entry): as above
Summary of the method: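 HEK-293 cells transiently transfected with mTAAR1 (or empty vector as control) plus EPAC cAMP BRET biosensor. Read started immediately after agonist addition, continuing ~20 min. IBMX 200 μM final present throughout. Initial screen at 10 μM; actives then run as dose-response. Emission read in 465−505 and 515−555 nm windows, acceptor/donor ratio taken. EC50 from nonlinear one-site fit; 4−6 independent experiments, mean ± SEM.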

Mus musculus [8] = test: Induction of plasma glucose level in fasted CD1 mouse at 1.32 ug/kg, ip after 15 mins glucorefractometry relative to T0AM; format: functional, organism-based; summary of the method: as §2

| Structure (SMILES) | Emax [1] [%] | IC50 (Heart [3]) [µM] | EC50 [7] [nM] | Activity (Mus musculus [8]) | other results |
| --- | --- | --- | --- | --- | --- |
| Cc1cc(OCCN)ccc1Cc1ccc(N)cc1 | 75 | 30 | 240 | – | inhibition at 40 µM (Heart [2]): 60%; Time (Heart [4]): 1 h; Activity (Mus musculus [5]): Active; inhibition (Heart [6]): Active |
| NCCOc1ccc(Cc2ccc(N)cc2)cc1 | 40 | 34 | 1700 | inactive | – |
| NCCc1ccc(Oc2ccc(O)cc2)c(I)c1 | – | 27 | 189 | – | – |
| NCCc1ccccc1 [PHENETHYLAMINE] | – | – | 138 | – | – |
| Cc1cc(OCC(=O)O)ccc1Cc1ccc(N)cc1 | – | 30 | – | Active | – |
| NCCc1ccc(Cc2ccc(N)cc2)cc1 | 100 | – | 800 | – | – |
| NCCOc1ccc(Cc2ccc(O)cc2)cc1 | 80 | – | 2200 | – | – |
| Nc1ccc(Cc2ccc(OCC(=O)O)cc2)cc1 | – | 30 | – | inactive | – |
